Source: ChEMBL document CHEMBL1649124, “Genetic variability among ampC genes from acinetobacter genomic species 3” (Antimicrob Agents Chemother, 2009)
In brackets after ≈: the same amount, converted by molar mass. Blank lines part the entries; values can stand above or below the molecule they belong to.

Experiments:
Assay type in all cases: functional
[1] = test system: Acinetobacter pittii; assay: Antibacterial activity against Acinetobacter genomosp. 3 isolate 52 by Etest method of efflux pump inhibitor CCCP
[2] = test system: Acinetobacter pittii; assay: Antibacterial activity against Acinetobacter genomosp. 3 isolate 52 by Etest method in presence of cloxacillin and efflux pump inhibitor CCCP
[3] = test system: Escherichia coli; assay: Antibacterial activity against Escherichia coli DH5alpha carrying ampC gene of Acinetobacter genomosp. 3 isolate 195 by Etest method
Procedure, shortened: (§1)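 E. coli DH5α expressing the AG3 isolate ampC gene, PCR-amplified (high-fidelity system, 28 cycles) and cloned into BamHI/HindIII sites of pBGS18 (kanamycin marker) under the CTX-M-14 β-lactamase promoter. Grown at 37°C in LB, with kanamycin 50 µg/ml when needed. β-Lactam MICs determined by Etest per the manufacturer's instructions.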

[4] = test system: Acinetobacter pittii; assay: Antibacterial activity against Acinetobacter genomosp. 3 isolate 65 by Etest method in presence of cloxacillin
Procedure, shortened: (§2)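 MICs for AG3 clinical isolates were read by Etest following the manufacturer's instructions. Isolates were stored at –80°C in 10% Brucella glycerol broth before testing.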

[5] = test system: Acinetobacter pittii; assay: Antibacterial activity against Acinetobacter genomosp. 3 isolate 195 by Etest method in presence of cloxacillin and efflux pump inhibitor PAN
[6] = test system: Acinetobacter pittii; assay: Antibacterial activity against Acinetobacter genomosp. 3 isolate 128 by Etest method; procedure, shortened: as §2
[7] = test system: Acinetobacter pittii; assay: Antibacterial activity against Acinetobacter genomosp. 3 isolate 20 by Etest method in efflux pump inhibitor CCCP
[8] = test system: Acinetobacter pittii; assay: Antibacterial activity against Acinetobacter genomosp. 3 isolate 67 by Etest method in presence of efflux pump inhibitor CCCP
[9] = test system: Acinetobacter pittii; assay: Antibacterial activity against Acinetobacter genomosp. 3 isolate 60 by Etest method in presence of efflux pump inhibitor CCCP
[10] = test system: Acinetobacter pittii; assay: Antibacterial activity against Acinetobacter genomosp. 3 isolate 65 by Etest method in presence of efflux pump inhibitor CCCP
[11] = test system: Acinetobacter pittii; assay: Antibacterial activity against Acinetobacter genomosp. 3 isolate 243 by Etest method in presence of cloxacillin and efflux pump inhibitor PAN
[12] = test system: Acinetobacter pittii; assay: Antibacterial activity against Acinetobacter genomosp. 3 isolate 128 by Etest method in presence of cloxacillin; procedure, shortened: as §2
[13] = test system: Acinetobacter pittii; assay: Antibacterial activity against Acinetobacter genomosp. 3 isolate 195 by Etest method in presence of cloxacillin and efflux pump inhibitor CCCP
[14] = test system: Acinetobacter pittii; assay: Antibacterial activity against Acinetobacter genomosp. 3 isolate 21 by Etest method in presence of efflux pump inhibitor CCCP
[15] = test system: Acinetobacter pittii; assay: Antibacterial activity against Acinetobacter genomosp. 3 isolate 103 by Etest method in presence of efflux pump inhibitor CCCP
[16] = test system: Acinetobacter pittii; assay: Antibacterial activity against Acinetobacter genomosp. 3 isolate 69 by Etest method in presence of cloxacillin; procedure, shortened: as §2
[17] = test system: Acinetobacter pittii; assay: Antibacterial activity against Acinetobacter genomosp. 3 isolate 128 by Etest method in presence of cloxacillin and efflux pump inhibitor PAN
[18] = test system: Acinetobacter pittii; assay: Antibacterial activity against Acinetobacter genomosp. 3 isolate 128 by Etest method in presence of efflux pump inhibitor PAN
[19] = test system: Acinetobacter pittii; assay: Antibacterial activity against Acinetobacter genomosp. 3 isolate 56 by Etest method in presence of cloxacillin and efflux pump inhibitor PAN
[20] = test system: Acinetobacter pittii; assay: Antibacterial activity against Acinetobacter genomosp. 3 isolate 103 by Etest method in presence of cloxacillin and efflux pump inhibitor CCCP
[21] = test system: Acinetobacter pittii; assay: Antibacterial activity against Acinetobacter genomosp. 3 isolate 14 by Etest method; procedure, shortened: as §2
[22] = test system: Acinetobacter pittii; assay: Antibacterial activity against Acinetobacter genomosp. 3 isolate 52 by Etest method in presence of cloxacillin; procedure, shortened: as §2
[23] = test system: Acinetobacter pittii; assay: Antibacterial activity against Acinetobacter genomosp. 3 isolate 21 by Etest method in presence of cloxacillin and efflux pump inhibitor CCCP
[24] = test system: Acinetobacter pittii; assay: Antibacterial activity against Acinetobacter genomosp. 3 isolate 60 by Etest method in presence of cloxacillin; procedure, shortened: as §2
[25] = test system: Acinetobacter pittii; assay: Antibacterial activity against Acinetobacter genomosp. 3 isolate 20 by Etest method in presence of cloxacillin; procedure, shortened: as §2
[26] = test system: Acinetobacter pittii; assay: Antibacterial activity against Acinetobacter genomosp. 3 isolate 90 by Etest method in presence of efflux pump inhibitor CCCP
[27] = test system: Escherichia coli; assay: Antibacterial activity against Escherichia coli DH5alpha carrying ampC gene of Acinetobacter genomosp. 3 isolate 69 by Etest method; procedure, shortened: as §1
[28] = test system: Acinetobacter pittii; assay: Antibacterial activity against Acinetobacter genomosp. 3 isolate 67 by Etest method in presence of efflux pump inhibitor PAN
[29] = test system: Acinetobacter pittii; assay: Antibacterial activity against Acinetobacter genomosp. 3 isolate 52 by Etest method in presence of cloxacillin and efflux pump inhibitor PAN
[30] = test system: Acinetobacter pittii; assay: Antibacterial activity against Acinetobacter genomosp. 3 isolate 67 by Etest method in presence of cloxacillin; procedure, shortened: as §2
[31] = test system: Escherichia coli; assay: Antibacterial activity against Escherichia coli DH5alpha carrying ampC gene of Acinetobacter genomosp. 3 isolate 56 by Etest method; procedure, shortened: as §1
[32] = test system: Acinetobacter pittii; assay: Antibacterial activity against Acinetobacter genomosp. 3 isolate 90 by Etest method in presence of cloxacillin and efflux pump inhibitor CCCP
[33] = test system: Acinetobacter pittii; assay: Antibacterial activity against Acinetobacter genomosp. 3 isolate 195 by Etest method in presence of cloxacillin; procedure, shortened: as §2
[34] = test system: Acinetobacter pittii; assay: Antibacterial activity against Acinetobacter genomosp. 3 isolate 65 by Etest method in presence of cloxacillin and efflux pump inhibitor CCCP
[35] = test system: Acinetobacter pittii; assay: Antibacterial activity against Acinetobacter genomosp. 3 isolate 243 by Etest method in presence of cloxacillin; procedure, shortened: as §2
[36] = test system: Acinetobacter pittii; assay: Antibacterial activity against Acinetobacter genomosp. 3 isolate 243 by Etest method in presence of efflux pump inhibitor CCCP
[37] = test system: Escherichia coli; assay: Antibacterial activity against Escherichia coli DH5alpha carrying ampC gene of Acinetobacter genomosp. 3 isolate 65 by Etest method; procedure, shortened: as §1
[38] = test system: Acinetobacter pittii; assay: Antibacterial activity against Acinetobacter genomosp. 3 isolate 69 by Etest method in presence of cloxacillin and efflux pump inhibitor CCCP
[39] = test system: Acinetobacter pittii; assay: Antibacterial activity against Acinetobacter genomosp. 3 isolate 21 by Etest method; procedure, shortened: as §2
[40] = test system: Acinetobacter pittii; assay: Antibacterial activity against Acinetobacter genomosp. 3 isolate 109 by Etest method in presence of cloxacillin and efflux pump inhibitor CCCP
[41] = test system: Acinetobacter pittii; assay: Antibacterial activity against Acinetobacter genomosp. 3 isolate 103 by Etest method in presence of efflux pump inhibitor PAN
[42] = test system: Acinetobacter pittii; assay: Antibacterial activity against Acinetobacter genomosp. 3 isolate 103 by Etest method in presence of cloxacillin and efflux pump inhibitor PAN
[43] = test system: Acinetobacter pittii; assay: Antibacterial activity against Acinetobacter genomosp. 3 isolate 60 by Etest method; procedure, shortened: as §2
[44] = test system: Acinetobacter pittii; assay: Antibacterial activity against Acinetobacter genomosp. 3 isolate 128 by Etest method in presence of cloxacillin and efflux pump inhibitor CCCP
[45] = test system: Acinetobacter pittii; assay: Antibacterial activity against Acinetobacter genomosp. 3 isolate 69 by Etest method in presence of efflux pump inhibitor CCCP
[46] = test system: Acinetobacter pittii; assay: Antibacterial activity against Acinetobacter genomosp. 3 isolate 90 by Etest method; procedure, shortened: as §2
[47] = test system: Acinetobacter pittii; assay: Antibacterial activity against Acinetobacter genomosp. 3 isolate 56 by Etest method in presence of cloxacillin and efflux pump inhibitor CCCP
[48] = test system: Acinetobacter pittii; assay: Antibacterial activity against Acinetobacter genomosp. 3 isolate 20 by Etest method in presence of efflux pump inhibitor PAN
[49] = test system: Acinetobacter pittii; assay: Antibacterial activity against Acinetobacter genomosp. 3 isolate 109 by Etest method in presence of cloxacillin and efflux pump inhibitor PAN

MIC [1]: > 256 µg/mL
MIC [2]: 12 µg/mL
MIC [3]: > 256 µg/mL
MIC [4]: 128 µg/mL
MIC [5]: > 256 µg/mL
MIC [6]: > 256 µg/mL
MIC [7]: > 256 µg/mL
MIC [8]: 192 µg/mL
MIC [9]: > 256 µg/mL
MIC [10]: 128 µg/mL
MIC [11]: 192 µg/mL
MIC [12]: 48 µg/mL
MIC [13]: 96 µg/mL
MIC [14]: > 256 µg/mL
MIC [15]: > 256 µg/mL
MIC [16]: > 256 µg/mL
MIC [17]: 48 µg/mL
MIC [18]: > 256 µg/mL
MIC [19]: > 256 µg/mL
MIC [20]: 24 µg/mL
MIC [21]: > 256 µg/mL
MIC [22]: > 256 µg/mL
MIC [23]: 48 µg/mL
MIC [24]: > 256 µg/mL
MIC [25]: > 256 µg/mL
MIC [26]: > 256 µg/mL
MIC [27]: > 256 µg/mL
MIC [28]: > 256 µg/mL
MIC [29]: > 256 µg/mL
MIC [30]: 128 µg/mL
MIC [31]: > 256 µg/mL
MIC [32]: 24 µg/mL
MIC [33]: > 256 µg/mL
MIC [34]: 24 µg/mL
MIC [35]: 192 µg/mL
MIC [36]: > 256 µg/mL
MIC [37]: 192 µg/mL (≈ 484 µM)
MIC [38]: 24 µg/mL
MIC [39]: > 256 µg/mL
MIC [40]: 24 µg/mL
MIC [41]: > 256 µg/mL
MIC [42]: 192 µg/mL
MIC [43]: > 256 µg/mL
MIC [44]: 32 µg/mL
MIC [45]: > 256 µg/mL
MIC [46]: > 256 µg/mL
MIC [47]: 16 µg/mL
MIC [48]: > 256 µg/mL
MIC [49]: 128 µg/mL
Compound: CC(=O)OCC1=C(C(=O)O)N2C(=O)[C@@H](NC(=O)Cc3cccs3)[C@H]2SC1 [CEPHALOTHIN]

Compound: C[C@@H](O)[C@H]1C(=O)N2C(C(=O)O)=C(S[C@@H]3CN[C@H](C(=O)N(C)C)C3)[C@H](C)[C@H]12 [MEROPENEM]
MIC [1]: 0.38 µg/mL (≈ 0.991 µM)
MIC [2]: 0.094 µg/mL
MIC [3]: 0.032 µg/mL (≈ 0.0834 µM)
MIC [4]: 0.19 µg/mL
MIC [5]: 1 µg/mL
MIC [6]: 0.19 µg/mL (≈ 0.495 µM)
MIC [7]: 4 µg/mL (≈ 10.4 µM)
MIC [8]: 0.25 µg/mL
MIC [9]: 0.5 µg/mL
MIC [10]: 0.25 µg/mL
MIC [11]: 0.19 µg/mL
MIC [12]: 0.25 µg/mL
MIC [13]: 0.38 µg/mL
MIC [14]: 0.5 µg/mL
MIC [15]: 1 µg/mL
MIC [16]: 0.19 µg/mL
MIC [17]: 0.19 µg/mL
MIC [18]: 0.125 µg/mL
MIC [19]: 0.38 µg/mL
MIC [20]: 1 µg/mL
MIC [21]: 0.5 µg/mL (≈ 1.3 µM)
MIC [22]: 0.19 µg/mL
MIC [23]: 0.25 µg/mL
MIC [24]: 0.75 µg/mL
MIC [25]: 3 µg/mL
MIC [26]: 1.5 µg/mL
MIC [27]: 0.023 µg/mL (≈ 0.06 µM)
MIC [28]: 0.25 µg/mL
MIC [29]: 0.5 µg/mL
MIC [30]: 0.25 µg/mL
MIC [31]: 0.023 µg/mL (≈ 0.06 µM)
MIC [32]: 0.38 µg/mL
MIC [33]: 1 µg/mL
MIC [34]: 0.19 µg/mL
MIC [35]: 0.125 µg/mL
MIC [36]: 0.25 µg/mL
MIC [37]: 0.023 µg/mL (≈ 0.06 µM)
MIC [38]: 0.19 µg/mL
MIC [39]: 1 µg/mL (≈ 2.61 µM)
MIC [40]: 0.19 µg/mL
MIC [41]: 0.75 µg/mL
MIC [42]: 0.75 µg/mL
MIC [43]: 0.75 µg/mL (≈ 1.96 µM)
MIC [44]: 0.094 µg/mL
MIC [45]: 0.25 µg/mL
MIC [46]: 0.75 µg/mL (≈ 1.96 µM)
MIC [47]: 0.125 µg/mL
MIC [48]: 3 µg/mL
MIC [49]: 0.38 µg/mL
